High-throughput results: PubChem BioAssay, several laboratories
Hits are enriched below; roughly 6.4% of the tested compounds scored in any of these assays.
Lung fibro prol – antiproliferative effect on LL 47 fibroblasts – human, LL 47 cells, CellTiter-Glo luminescence, primary screen | 1.1% of 85,000 active | LL 47 human lung fibroblast viability, ATP luminescence; hits give low values | viability, % at 10 µM;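 active = viability at or below 50% in the single dose screen; inactive = viability above 50%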;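 also: compound exposure lasted 72 h before the ATP readout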
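Test system: LL 47 human lung fibroblasts; Quantity: 1,150 cells/well; Buffer or medium: IMEM plus 15% FBS; Dosing: tenfold compound dosing solution, DMSO at 0.1%; Timing: overnight cell rest, 72 h compound treatment at 37 °C; Detection: ATP-based CellTiter-Glo luminescent readout; Read-out basis: viability percentage against median untreated-cell control; Controls: cell-only wells, no compound.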
Jurkat tox 60K – cytotoxicity toward Jurkat T cells, primary screen, cytotoxicity control, cell-based, Jurkat E6.1, 60K MLSMR library | Jurkat E6.1 viability, ATP luminescence, 48 h | inhibition, % at 4 µM | 1.2% of 56,000 active;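 active = inhibition above the mean inhibition of all tested compounds plus 3 SD, cut at about 28% in these data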
HUVEC inhibit – inhibitors of HUVEC proliferation, primary screen, cell-based, 384-well | CellTiter-Glo luminescence, 72 h; hits give low values | viability, % at 10 µM (by protocol) | 1.1% of 86,000 active | AID 648, 2007;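 active = viability at or below 30%; inactive = viability above 30%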
H69AR growth 86K – proliferation blockers of H69AR lung cancer cells, primary screen, cell-based, human, 86K library. AID 598, 2007. H69AR lung tumor viability, ATP luminescence, 72 h; hits give low values. viability, % at 10 µM. 6% of 85,000 active;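 active = viability at or below 40%; inactive = viability above 40%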;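 also: multidrug resistant small cell line overexpressing MRP-1 efflux transporter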
Large screens that a line does not name were inactive.

COc1ccc2[nH]c(=O)c(CN(Cc3ccco3)C(=O)c3ccccc3)cc2c1	none
CCOC(=O)c1c(NC(=O)c2nn(CC)cc2Br)c(C#N)nn1-c1ccccc1	H69AR growth 86K 40
Cc1nn(-c2ccccc2)c(C)c1NS(=O)(=O)c1ccccc1	none
O=C(Nc1nc2ccc(S(=O)(=O)N3CCCC3)cc2s1)c1cccs1	H69AR growth 86K 36
Cc1ccc2[nH]c3c(N4CCN(Cc5ccccc5)CC4)ncnc3c2c1	HUVEC inhibit 13.6 (no result: Jurkat tox 60K)
CCOCCCNS(=O)(=O)c1cc(Br)cc2c1N(C(=O)C1CC1)CC2	none (no result: Jurkat tox 60K)
CCCn1c(NCCO)nc2ccccc21	none (no result: Jurkat tox 60K)
S=C(Nc1ccccn1)c1ccccn1	H69AR growth 86K 1.3
CNC(=O)C1CC(=O)N(Cc2ccc3c(c2)OCO3)C(=Nc2ccc(OC)cc2)S1 (configuration not stated)	none
CCCc1nn(C)c2c1C(c1cccnc1)C(C#N)=C(N)O2 (configuration not stated)	none (no result: Jurkat tox 60K)
O=C(Oc1ccc2c(c1)OCO2)c1cccs1	none
COc1cc(S(=O)(=O)N(C)C)ccc1F	none
COC(=O)c1c(NC(=O)c2nc3ncccn3n2)sc(C(=O)N(C)C)c1C	none
CCOC(=O)N1CCC(N2CCN(S(=O)(=O)c3ccc(Cl)cc3)CC2)CC1	H69AR growth 86K 27 (no result: Jurkat tox 60K)
Cc1ccc(C(=O)Nc2nc3ccc(S(C)(=O)=O)cc3s2)o1	H69AR growth 86K 29 (no result: Jurkat tox 60K)
CN1CCN(C(c2cccnc2)c2ccc3cccnc3c2O)CC1 (configuration not stated)	H69AR growth 86K 16
Nc1ccc(Sc2nnnn2-c2ccccc2)c(Cl)c1	none
C=CCSc1nc(C)c(CC(=O)OCC(C)C)c(=O)[nH]1	none
C(=N\n1cnnc1)/c1cccs1	none (no result: Jurkat tox 60K)
COc1ccc(CCNC(=O)c2cnn3cccnc23)cc1OC	none
CC(C)CN(CC(C)C)C(=O)Cc1coc2ccc3ccccc3c12	none (no result: Jurkat tox 60K)
O=C(NC1CC1)C1CCCN1S(=O)(=O)c1ccc2ccccc2c1 (configuration not stated)	H69AR growth 86K 18
COC(=O)c1c(C)n(-c2ccc(C)cc2)c2ccc(O)cc12	HUVEC inhibit 26.9, H69AR growth 86K 23.0 (no result: Jurkat tox 60K)
COc1ccccc1-c1nn2c(-c3ccc(C(C)(C)C)cc3)nnc2s1	HUVEC inhibit 25.3 (no result: Jurkat tox 60K)
Cc1nc(N)sc1-c1csc(Nc2ccccc2)n1	none
Cc1ccc(-c2nnc3sc(-c4ccncc4)nn23)cc1	none
CCN(CC)c1ccc2c(c1)OC(N)=C(C#N)C2c1cccnc1 (configuration not stated)	Jurkat tox 60K 97.0 (no result: Lung fibro prol, HUVEC inhibit, H69AR growth 86K)
OCc1ccc(O)c2ncccc12	Lung fibro prol 28, H69AR growth 86K 22 (no result: Jurkat tox 60K)
S=C(Nc1ccc(N2CCOCC2)cc1)Nc1ccc2nc(-c3ccco3)c(-c3ccco3)nc2c1	H69AR growth 86K 32.7 (no result: Jurkat tox 60K)
COc1ccccc1N=c1oc2c(OC)cccc2cc1C(=O)NCc1ccco1	H69AR growth 86K 14.7
Cc1ccc(-c2cc(-c3ccccc3)c(C#N)c(N)n2)o1	none
COCCNC(=O)c1ccc2c(c1)nc(C)n2-c1cc(OC)c(OC)c(OC)c1	none
CCN1CCCC1CNC(=O)Cn1cccc1C(=O)c1ccccc1C (configuration not stated)	none
Cc1occc1-c1nnc(SCC(=O)Nc2nc3ccccc3s2)o1	none (no result: Jurkat tox 60K)
Cc1c(/C=N/n2cnnc2)c2ccccc2n1C	none
Cc1cc2ncn(S(=O)(=O)c3ccc(S(=O)(=O)N4CCCCCC4)cc3)c2cc1C	H69AR growth 86K 35.4 (no result: Jurkat tox 60K)
CN1CCN(c2ccccc2NC(=O)c2ccc(-c3ccc(Cl)cc3Cl)o2)CC1	HUVEC inhibit 5.8, H69AR growth 86K 32 (no result: Jurkat tox 60K)
CNc1ccc(Br)cc(C(=O)/C=C/c2cccc(OC)c2OC)c1=O	H69AR growth 86K 5.3 (no result: Jurkat tox 60K)
Cc1cc2nc(C3CCN(CC4COc5ccccc5O4)CC3)[nH]c2cc1C (configuration not stated)	HUVEC inhibit 5.9, H69AR growth 86K 33
Clc1ccccc1-c1nnc2sc(-c3ccncc3)nn12	none
CN1CCN(S(=O)(=O)c2ccc(NC(=O)Nc3cccc(Cl)c3)cc2)CC1	HUVEC inhibit 3.2, H69AR growth 86K 35.2
Cc1ccc(-c2cc(-c3ccc(F)cc3)nc(N)c2C#N)o1	H69AR growth 86K 13.6
O=C(Nc1ccc(N2CCOCC2)cc1)c1ccc2nc(-c3ccco3)c(-c3ccco3)nc2c1	H69AR growth 86K 29.3
O=C1CC(N2CCCc3ccccc32)C(=O)N1c1ccccc1Cl (configuration not stated)	none (no result: Jurkat tox 60K)
CS(=O)(=O)N(CCc1ccccc1)CC(N)=O	none
COc1cccc(/C=C/c2ccncc2)c1OC	none (no result: Lung fibro prol, HUVEC inhibit, H69AR growth 86K)
O=C(OCc1ccccc1)C1=[N+]([O-])OC(C(=O)OCc2ccccc2)C1c1c[nH]c2ccccc12 (configuration not stated)	H69AR growth 86K 5.6 (no result: Jurkat tox 60K)
Cc1ccc(-n2nnc3c(=O)n(Cc4cc(C)ccc4C)cnc32)cc1	H69AR growth 86K 32.8
Oc1ccc(Nc2nc(NCC3CCCO3)c3ccccc3n2)cc1 (configuration not stated)	H69AR growth 86K 36.6
CCOC(=O)C1=C(C)NC2=C(C(=O)CC(c3cccs3)C2)C1c1cccs1 (configuration not stated)	H69AR growth 86K 15 (no result: Jurkat tox 60K)
O=C(Nc1ccccc1C(F)(F)F)c1cc(-c2ccccc2O)on1	Jurkat tox 60K 88.6
Cc1nc(N2CCN(Cc3ccc4c(c3)OCO4)CC2)c2oc3ccccc3c2n1	H69AR growth 86K 23.0 (no result: Jurkat tox 60K)
Cn1c(SCC(=O)OCC(=O)c2ccccc2)nnc1-c1cccs1	none
Cc1c(C(=O)Nc2ccncc2)sc2nc(-c3ccc(F)cc3)cn12	HUVEC inhibit 29, H69AR growth 86K 17
CCOc1ccc(S(=O)(=O)n2cnc3cc(C)c(C)cc32)cc1	Jurkat tox 60K 62.8
CC(C)OCCCNC(=O)c1c(N)n(/N=C/c2ccccn2)c2nc3ccccc3nc12	H69AR growth 86K 23
CCCn1c2ccccc2c2nnc(SC(CC)C(=O)Nc3cc(C)on3)nc21 (configuration not stated)	H69AR growth 86K 31.8 (no result: Jurkat tox 60K)
COC(=O)C(NC(C)=O)(Nc1nc2c(C)cc(C)cc2s1)C(F)(F)F (configuration not stated)	H69AR growth 86K 26 (no result: Jurkat tox 60K)
CN(C)c1ccc(-c2nn3c(-c4ccncc4)nnc3s2)cc1	H69AR growth 86K 32.2
COc1ccc(/C(N)=N/OC(=O)c2cccc([N+](=O)[O-])c2C)cc1OC	H69AR growth 86K 36.4 (no result: Jurkat tox 60K)
O=C(O)C1CCCN1S(=O)(=O)c1ccc2ccccc2c1 (configuration not stated)	none (no result: Jurkat tox 60K)
CC(CCc1ccccc1)NC(=O)CSc1nc(N)cc(N)n1 (configuration not stated)	none
CC(=O)OCC(=O)Nc1ccc(C(C)=O)cc1	H69AR growth 86K 38.9 (no result: Jurkat tox 60K)
CC(=O)c1ccc(Oc2ncnc3sccc23)c(CN2CCOCC2)c1	none (no result: Lung fibro prol, HUVEC inhibit, H69AR growth 86K)
